Residue numbers refer to the chain shown, from its start.
Legend:
Y30F/Y55F/Y115F/D38N KSI [1] = test: KD by quenching of intrinsic tryptophan fluorescence of KSI; assay type: binding, Pseudomonas putida; conditions: relative to D38N KSI
D38N KSI = target: T1, D38N KSI (Pseudomonas putida, UniProt P07445, D40N); test: KD by quenching of intrinsic tryptophan fluorescence of KSI; assay type: binding
T1 sequence (P07445 1-131 D40N): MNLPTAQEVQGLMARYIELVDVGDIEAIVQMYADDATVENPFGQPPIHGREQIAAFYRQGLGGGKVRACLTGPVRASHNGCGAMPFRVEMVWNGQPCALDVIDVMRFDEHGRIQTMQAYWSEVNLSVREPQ
How it was run: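 Mutant KSI was expressed in E. coli BL21(DE3) and purified to a single SDS-PAGE band. Steroid ligand in DMSO was titrated successively into KSI in 10 mM potassium phosphate with 10% DMSO. Intrinsic fluorescence was read at ex 295/em 315 nm and corrected for dilution. KD was fitted to a binding equation using total steroid and KSI concentrations. Mean ± SD of three independent experiments.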

Y115F KSI = target: T2, Y115F KSI (Pseudomonas putida, UniProt P07445, Y119F); test: Kinetic parameters kcat and KM for steroid substrate; assay type: biochemical
T2 sequence (P07445 1-131 Y119F): T1 sequence (P07445 1-131 D40N) with N40D, Y119F

Y30F KSI [2] = conditions: ref Kim et al., 2000; cited from earlier work
Y30F/Y55F KSI = test: Kinetic parameters kcat and KM for steroid substrate; assay type: biochemical, Pseudomonas putida; conditions: relative to wild type
[3] = in solution; ref Ha et al., 2000; cited from earlier work
Y55F KSI [4] = conditions: ref Kim et al., 2000; cited from earlier work
wild-type KSI = test: Kinetic parameters kcat and KM for steroid substrate; assay type: biochemical, Pseudomonas putida; conditions: relative to wild type
Y30F KSI [5] = test: as above; assay type: biochemical, Pseudomonas putida; conditions: relative to wild type
Y30F/Y55F/Y115F KSI = target: T3, Y30F/Y55F/Y115F KSI (Pseudomonas putida, UniProt P07445, Y119F/Y32F/Y57F); test: as above; assay type: biochemical
T3 sequence (P07445 1-131 Y32F/Y57F/Y119F): T1 sequence (P07445 1-131 D40N) with Y32F, N40D, Y57F, Y119F

Y55F KSI [6] = test: as above; assay type: biochemical, Pseudomonas putida; conditions: relative to wild type
Y30F/Y55F/Y115F/D38N KSI [7] = target: T4, Y30F/Y55F/Y115F/D38N KSI (Pseudomonas putida, UniProt P07445, D40N/Y119F/Y32F/Y57F); test: KD by quenching of intrinsic tryptophan fluorescence of KSI; assay type: binding
T4 sequence (P07445 1-131 Y32F/D40N/Y57F/Y119F): T1 sequence (P07445 1-131 D40N) with Y32F, Y57F, Y119F

Y30F/Y55F/D38N KSI = target: T5, Y30F/Y55F/D38N KSI (Pseudomonas putida, UniProt P07445, D40N/Y32F/Y57F); test: as above; assay type: binding
T5 sequence (P07445 1-131 Y32F/D40N/Y57F): T1 sequence (P07445 1-131 D40N) with Y32F, Y57F

Y115F/D38N KSI = target: T6, Y115F/D38N KSI (Pseudomonas putida, UniProt P07445, D40N/Y119F); test: as above; assay type: binding
T6 sequence (P07445 1-131 D40N/Y119F): T1 sequence (P07445 1-131 D40N) with Y119F

Y30F/D38N KSI = target: T7, Y30F/D38N KSI (Pseudomonas putida, UniProt P07445, D40N/Y32F); test: as above; assay type: binding
T7 sequence (P07445 1-131 Y32F/D40N): T1 sequence (P07445 1-131 D40N) with Y32F

Y55F/D38N KSI = target: T8, Y55F/D38N KSI (Pseudomonas putida, UniProt P07445, D40N/Y57F); test: as above; assay type: binding
T8 sequence (P07445 1-131 D40N/Y57F): T1 sequence (P07445 1-131 D40N) with Y57F

[8] = 34 mM potassium phosphate, pH 7.0, 2.5 mM EDTA, 3.3 % methanol, 298 K

In the case of C[C@]12CC[C@@H]3c4ccc(O)cc4CC[C@H]3[C@@H]1CCC2=O [estrone], the “decrease in binding energy” value (Y30F/Y55F/Y115F/D38N KSI [1]) is reported as 1.3 to 1.4 kcal/mol, the “factor by which affinity is lower than that of D38N KSI” value (Y30F/Y55F/Y115F/D38N KSI [1]) is reported as 9.1–11 and the Kd (D38N KSI) is reported as 110 nM.

With C[C@]12CCC(=O)CC1=CC[C@@H]1[C@@H]2CC[C@]2(C)C(=O)CC[C@@H]12 [5-AND, 5-androstene-3,17-dione] the Km (Y115F KSI; [8]) was 41.7 ± 2 µM, the kcat (Y115F KSI; [8]) was “(14.5 ± 0.4) × 10^3 s^−1” and the Relative kcat (Y115F KSI; relative to wild type) was 0.68. For the same molecule, the “factor of decrease in kcat relative to the wild-type KSI” value (Y30F KSI [2]) was 1.2, the Relative kcat (Y30F/Y55F KSI) was 0.50 and the “pKa of the C4 proton” value [3] was 12.7. The “factor of decrease in kcat relative to the wild-type KSI” value (Y55F KSI [4]) was 6, the Relative kcat (wild-type KSI) was 1 and the Relative kcat (Y30F KSI [5]) was 0.84. The Km (Y30F/Y55F/Y115F KSI; [8]) was 77.3 ± 5.6 µM, the kcat (Y30F/Y55F/Y115F KSI; [8]) was “(12.2 ± 0.2) × 10^3 s^−1” and the Relative kcat (Y30F/Y55F/Y115F KSI; relative to wild type) was 0.57. The Relative kcat (Y55F KSI [6]) was 0.17.

In the case of C[C@]12CCc3c(ccc4cc(O)ccc34)[C@@H]1CCC2=O [equilenin], the Kd (Y30F/Y55F/Y115F/D38N KSI [7]) is reported as 340 nM, the “decrease in binding energy” value (Y30F/Y55F/Y115F/D38N KSI [1]) is reported as 1.3 to 1.4 kcal/mol and the “factor by which affinity is lower than that of D38N KSI” value (Y30F/Y55F/Y115F/D38N KSI [1]) is reported as 9.1–11. The Kd (Y30F/Y55F/D38N KSI) was 250 nM, the Kd (D38N KSI) was 31 nM and the Kd (Y115F/D38N KSI) was 70 nM. The Kd (Y30F/D38N KSI) was 70 nM and the Kd (Y55F/D38N KSI) was 80 nM.

Source: paper PMC4443282 (Molecules and Cells, 2015)
